Measurements as given in ChEMBL document CHEMBL4680088, “Highly Effective Dual-Function Near-Infrared (NIR) Photosensitizer for Fluorescence Imaging and Photodynamic Therapy (PDT) of Cancer” (J Med Chem, 2016).
The source made the active and inactive calls. The rule behind the calls is not given here.

Key:
[1] = Drug uptake in tumor of BALB/c mouse xenografted with […] cells at 1 umol/kg, iv measured after 24 to 48 hrs using 14C-labeled cpd by scintillation counting method; assay type: ADME, organism-based, Neoplasm; conditions: in vivo, time 24-48 hrs, dose 1 µmol/kg
Summary of the method: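 Colon 26 tumor-bearing BALB/c mice (~50 mm3) received 14C-labeled compound 1.0 μmol/kg iv (0.1 μCi/mouse), 3 mice/time point. Mice euthanized at 24, 48 and 72 h; tumor and muscle removed, weighed and solubilized overnight at 50 °C. Radioactivity counted; results given as mean cpm/g tissue ± SD.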

[2] = Drug uptake in tumor of BALB/c mouse xenografted with […] cells at 0.25 umol/kg, iv measured at 24 hrs by fluorescence imaging; assay type: ADME, organism-based, Neoplasm; conditions: in vivo, dose 0.25 µmol/kg
Summary of the method: (§1)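 Subcutaneous Colon 26 tumors (~50 mm3) on the shoulder of BALB/c mice, 3 mice/group. Photosensitizer 0.25 μmol/kg iv in 1% Tween 80/D5W. Under isoflurane, Maestro spectral imaging used the Deep Red filter set (Ex 671–705 nm, Em 750 nm long-pass, 2 s exposure). Images taken at 4, 8, 12, 24 and 48 h; unmixed tumor signal quantified.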

Colon 26 [3] = test: Photodynamic therapy against […] cells assessed as reduction in cell viability at 0.025 uM incubated for 24 hrs followed by exposure to light at 787 nm in the range of 0-1.0 J/cm2 irradiation by MTT assay; assay type: functional, cell-based
Summary of the method: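 Murine Colon 26 cells (3600/well) exposed to 0.025 μM photosensitizer for 24 h. Irradiated at 787 nm from a tunable dye laser, 0–1.0 J/cm2 at 3.2 mW/cm2. MTT added 48 h after light. Blank-subtracted OD divided by untreated OD for each light dose gave percent survival. Single experiment in triplicate.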

Colon 26 [4] = test: (§2) Photodynamic therapy against […] cells xenografted in BALB/c mouse assessed as reduction tumor volumes by measuring tumor cure response at 0.25 umol/kg, iv exposed to laser light at 787 nm at a dose of 135 J/cm2 and 35 mW/cm2 after 24 hrs post dose measured at day 60 post dose; assay type: functional; conditions: dose 0.25 µmol/kg, time 60.0 day
Colon 26 [5] = test: Photodynamic therapy against […] cells xenografted in BALB/c mouse assessed as reduction tumor volumes by measuring tumor response at 0.25 umol/kg, iv exposed to laser light at 787 nm at a dose of 135 J/cm2 and 35 mW/cm2 after 12 hrs post dose measured at day 60 post dose; assay type: functional, organism-based; conditions: dose 0.25 µmol/kg, time 60.0 day
Mus musculus = test: Photosensitizing activity in BALB/c mouse implanted with mouse Colon 26 cells assessed as induction of STAT3 cross-linking at 0.47 umol/kg, iv for 24 hrs followed by exposure to laser light at 787 nm by Western blotting analysis; conditions: BALB/c m, dose 0.47 µmol/kg
Colon 26 [6] = test: Photodynamic therapy against […] cells assessed as reduction in cell viability at 0.1 to 0.4 uM incubated for 24 hrs followed by exposure to 0.25J/cm2 irradiation by MTT assay; assay type: functional, cell-based; conditions: dose 0.1-0.4 µM
Summary of the method: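 Murine Colon 26 cells (3600/well) exposed to a range of photosensitizer concentrations for 24 h, then irradiated at 787 nm, 0.25 J/cm2 (3.2 mW/cm2). MTT readout 48 h after light. Percent survival taken relative to untreated cells after blank subtraction. Experiments done in triplicate.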

[7] = Photosensitizing activity in mouse Colon 26 cells assessed as induction of STAT3 cross-linking at 30 nM incubated for 24 hrs followed exposure to irradiation at 797 nm light (3 J/cm2) by Western blotting analysis
[8] = Photosensitizing activity in mouse Colon 26 cells assessed as induction of STAT3 cross-linking at 15 nM incubated for 24 hrs followed exposure to irradiation at 797 nm light (3 J/cm2) by Western blotting analysis
Colon 26 [9] = test: Photodynamic therapy against […] cells xenografted in BALB/c mouse assessed as reduction tumor volumes by measuring tumor response at 0.25 umol/kg, iv exposed to laser light at 787 nm at a dose of 135 J/cm2 and 35 mW/cm2 after 48 hrs post dose measured at day 60 post dose; assay type: functional, organism-based; conditions: dose 0.25 µmol/kg, time 60.0 day
[10] = Photosensitizing activity in mouse Colon 26 cells assessed as induction of STAT3 cross-linking at 60 nM incubated for 24 hrs followed exposure to irradiation at 797 nm light (3 J/cm2) by Western blotting analysis
[11] = Photosensitizing activity in mouse Colon 26 cells assessed as induction of STAT3 cross-linking at 125 nM incubated for 24 hrs followed exposure to irradiation at 797 nm light (3 J/cm2) by Western blotting analysis
[12] = Drug uptake in tumor of BALB/c mouse xenografted with […] cells at 0.25 umol/kg, iv measured after 4 hrs by fluorescence imaging; assay type: ADME, organism-based, Neoplasm; conditions: in vivo, dose 0.25 µmol/kg; summary of the method: as §1
[13] = Photosensitizing activity in mouse Colon 26 cells assessed as induction of STAT3 cross-linking at 250 nM incubated for 24 hrs followed exposure to irradiation at 797 nm light (3 J/cm2) by Western blotting analysis
[14] = Stability in mouse Colon 26 cells culture media assessed as hydrolysis of methyl ester to carboxylic acid incubated for 24 hrs by TLC analysis; conditions: colon 26, 24 h
Colon 26 (mouse) = test: Drug uptake in tumor of BALB/c mouse xenografted with mouse Colon 26 cells at 0.25 umol/kg, iv measured after 24 hrs followed by exposure to 787 nm light and stoppage of irradiation at regular intervals up to 30 mins by fluorescence imaging based IVIS spectrum-CT method; conditions: in vivo, at 0.25 µmol/kg
[15] = Drug uptake in tumor of BALB/c mouse xenografted with […] cells at 0.25 umol/kg, iv measured after 24 by fluorescence imaging; assay type: ADME, organism-based, Neoplasm; conditions: in vivo, 24 h, dose 0.25 µmol/kg; summary of the method: as §1
[16] = as §2; assay type: functional; set-up: scale not given: the % may be the effect or the level left; conditions: dose 0.25 µmol/kg; time 60 day
[17] = Drug uptake in tumor of BALB/c mouse xenografted with mouse 4T1 cells at 0.25 umol/kg, iv measured after 24 hrs by fluorescence imaging based IVIS spectrum-CT method; assay type: ADME, organism-based, BALB/c m, Neoplasm; conditions: in vivo, dose 0.25 µmol/kg
Summary of the method: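 BALB/c mice (3/group) were given 4T1-luc cells iv to seed lung tumors, and bioluminescence was imaged at day 9. Photosensitizer 0.25 μmol/kg iv, then fluorescence imaging at 24 h on IVIS Spectrum-CT (Ex 785 nm, Em >830 nm). The fluorescence image was merged with bioluminescence.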

[18] = Skin phototoxicity in BALB/c mouse assessed as foot response at 0.25 umol/kg, iv after 24 to 96 hrs post dose followed by mouse restrainment and one hind foot illumination with solar light for 30 mins; assay type: organism-based, BALB/c m; conditions: in vivo, 0.5 h, time 24-96 hrs, dose 0.25 µmol/kg
Summary of the method: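 Non-tumor BALB/c mice given photosensitizer 0.25 μmol/kg iv. At 24, 48, 72 or 96 h (3 mice/group), one hind foot was illuminated for 30 min; the other foot served as control. Edema, erythema, epilation and desquamation scored 0 (normal) to 3 (loss of foot), followed for 4 more days.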

Row | Drug uptake [2] | Structure (SMILES) | Activity (Colon 26 [3]) | Activity (Colon 26 [4]) | Activity (Mus musculus) | Activity (Colon 26 [6]) | Activity [7] [%] | Activity [8] [%] | Activity (Colon 26 [9]) | Activity [10] [%] | Activity [11] [%] | Activity [13] [%] | further results
1 | – | CCCCN1C(=O)c2c3nc(cc4[nH]c(cc5nc(cc6[nH]c2c(c6C)C1=O)[C@H](CC)[C@H]5C)c(C(C)O[14CH2]CCC)c4C)[C@@H](C)[C@@H]3CCC(=O)OC (some centres not stated) | – | – | – | – | – | – | – | – | – | – | Drug uptake [1]: Active
2 | Active | CCCCO[C@H](C)c1c(C)c2cc3nc(c4c5[nH]c(cc6nc(cc1[nH]2)[C@H](C)[C@H]6CC)c(C)c5C(=O)N(CCCC)C4=O)[C@@H](CCC(=O)OC)[C@@H]3C | Active | Active | – | – | – | – | – | – | – | – | –
3 | – | CCCCOC(C)c1c(C)c2cc3nc(c4c5[nH]c(cc6nc(cc1[nH]2)[C@H](C)[C@H]6CC)c(C)c5C(=O)N(CCCC)C4=O)[C@@H](CCC(=O)O)[C@@H]3C (some centres not stated) | – | – | Active | Active | 1.2 | 0.3 | inactive | 5.8 | 9 | 15 | Activity (Colon 26 [5]): inactive; Drug uptake [12]: Active
4 | Active | CCCCOC(C)c1c(C)c2cc3nc(c4c5[nH]c(cc6nc(cc1[nH]2)[C@H](C)[C@H]6CC)c(C)c5C(=O)N(CCCC)C4=O)[C@@H](CCC(=O)OC)[C@@H]3C (some centres not stated) | – | – | Active | Active | 0.2 | 0.1 | inactive | 0.5 | 1.5 | 2.4 | Stabilty [14]: Stable; Drug uptake (Colon 26 (mouse)): 40%; Drug uptake [15]: Not Active; Activity [16]: 80%; Drug uptake [17]: Active; Activity [18]: Non-Toxic
5 | Active | CCCCO[C@@H](C)c1c(C)c2cc3nc(c4c5[nH]c(cc6nc(cc1[nH]2)[C@H](C)[C@H]6CC)c(C)c5C(=O)N(CCCC)C4=O)[C@@H](CCC(=O)OC)[C@@H]3C | Active | Active | – | – | – | – | – | – | – | – | –
